Source: ChEMBL document CHEMBL3259666, “Discovery of a neuroprotective chemical, (S)-N-(3-(3,6-dibromo-9H-carbazol-9-yl)-2-fluoropropyl)-6-methoxypyridin-2-amine [(-)-P7C3-S243], with improved druglike properties” (J Med Chem, 2014)
Activity calls are given as the source filed them. No cut-off for these calls is given here.

Tests used:
NCI-H2122 = assay: Cytotoxicity against human NCI-H2122 cells; format: cell-based
NCI-H2009 = assay: Cytotoxicity against human NCI-H2009 cells; format: cell-based
[1] = Cytotoxicity against human HCC44 cells; format: cell-based
hERG (KCNH2) = hERG (KCNH2) (Homo sapiens, UniProt Q12809); assay: Inhibition of human ERG channel at 50 uM by patch clamp technique
Cytochrome P450 3A4 = Cytochrome P450 3A4 (Homo sapiens, UniProt P08684); assay: Inhibition of CYP3A4 (unknown origin); format: ADME
Cytochrome P450 2C9 = Cytochrome P450 2C9 (Homo sapiens, UniProt P11712); assay: Inhibition of CYP2C9 (unknown origin); format: ADME
Cytochrome P450 2D6 = Cytochrome P450 2D6 (Homo sapiens, UniProt P10635); assay: Inhibition of CYP2D6 (unknown origin); format: ADME
Cytochrome P450 2C8 = biological target: T1, Cytochrome P450 2C8 (Homo sapiens, UniProt P10632); assay: Inhibition of CYP2C8 (unknown origin); format: ADME
T1 sequence (P10632 whole entry): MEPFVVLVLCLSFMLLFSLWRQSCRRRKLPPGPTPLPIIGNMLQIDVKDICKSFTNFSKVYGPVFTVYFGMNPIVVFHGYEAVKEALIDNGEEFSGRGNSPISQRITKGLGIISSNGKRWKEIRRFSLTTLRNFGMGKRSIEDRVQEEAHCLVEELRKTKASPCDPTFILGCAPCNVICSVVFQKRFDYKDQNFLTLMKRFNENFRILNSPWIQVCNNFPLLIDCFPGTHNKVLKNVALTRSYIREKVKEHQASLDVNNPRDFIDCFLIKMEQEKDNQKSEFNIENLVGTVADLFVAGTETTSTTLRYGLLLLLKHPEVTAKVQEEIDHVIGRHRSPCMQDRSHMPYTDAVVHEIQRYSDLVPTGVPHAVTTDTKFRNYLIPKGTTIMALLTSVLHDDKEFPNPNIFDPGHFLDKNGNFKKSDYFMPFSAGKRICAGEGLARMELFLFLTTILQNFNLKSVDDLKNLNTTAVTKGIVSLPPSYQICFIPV

Cytochrome P450 2B6 = biological target: T2, Cytochrome P450 2B6 (Homo sapiens, UniProt P20813); assay: Inhibition of CYP2B6 (unknown origin); format: ADME
T2 sequence (P20813 whole entry): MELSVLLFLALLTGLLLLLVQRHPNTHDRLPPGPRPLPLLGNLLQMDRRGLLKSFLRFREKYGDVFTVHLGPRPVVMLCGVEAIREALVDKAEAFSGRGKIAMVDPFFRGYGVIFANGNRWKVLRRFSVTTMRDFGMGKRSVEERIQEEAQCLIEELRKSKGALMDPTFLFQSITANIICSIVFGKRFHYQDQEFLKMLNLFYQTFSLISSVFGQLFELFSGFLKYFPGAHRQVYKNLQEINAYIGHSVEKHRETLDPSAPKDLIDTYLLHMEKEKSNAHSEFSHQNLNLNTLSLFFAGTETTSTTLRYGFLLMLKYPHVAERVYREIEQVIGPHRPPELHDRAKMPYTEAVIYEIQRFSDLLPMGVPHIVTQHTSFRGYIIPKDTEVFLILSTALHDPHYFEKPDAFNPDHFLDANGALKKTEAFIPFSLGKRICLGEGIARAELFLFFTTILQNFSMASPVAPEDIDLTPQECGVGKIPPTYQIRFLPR

Cytochrome P450 1A2 = biological target: T3, Cytochrome P450 1A2 (Homo sapiens, UniProt P05177); assay: Inhibition of CYP1A2 (unknown origin); format: ADME
T3 sequence (P05177 whole entry): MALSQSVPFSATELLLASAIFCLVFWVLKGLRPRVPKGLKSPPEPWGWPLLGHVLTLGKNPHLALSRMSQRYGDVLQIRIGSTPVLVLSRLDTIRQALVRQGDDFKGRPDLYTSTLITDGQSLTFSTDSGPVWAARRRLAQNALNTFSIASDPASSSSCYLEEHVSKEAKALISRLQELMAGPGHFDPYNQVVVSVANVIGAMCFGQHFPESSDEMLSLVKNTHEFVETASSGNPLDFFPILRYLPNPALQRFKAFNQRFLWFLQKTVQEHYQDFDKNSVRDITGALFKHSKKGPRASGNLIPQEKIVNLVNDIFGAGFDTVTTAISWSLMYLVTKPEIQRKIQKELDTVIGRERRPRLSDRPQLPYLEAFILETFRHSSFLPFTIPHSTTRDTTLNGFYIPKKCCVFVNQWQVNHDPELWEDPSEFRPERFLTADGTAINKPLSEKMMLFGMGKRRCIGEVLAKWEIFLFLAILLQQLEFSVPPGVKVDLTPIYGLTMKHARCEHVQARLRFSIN

Cytochrome P450 2C19 = Cytochrome P450 2C19 (Homo sapiens, UniProt P33261); assay: Inhibition of CYP2C19 (unknown origin); format: ADME
[2] = Protein binding in plasma (unknown origin) by ultracentrifugation method; format: ADME, cell-free; details: read-out: PPB
Translocator protein = Translocator protein (Homo sapiens, UniProt P30536); assay: Inhibition of TSPO (unknown origin)
Mus musculus [3] = assay: Neuroprotective activity in wild type C57BL/J6 mouse assessed as survival of newborn hippocampal neurons at 10 uM, icv administered for 7 days by BrdU staining-based microscopy relative to vehicle-treated control; format: functional, organism-based
Outline: (§1)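 Adult (12-week) wild-type C57BL/J6 mice. Compound infused ICV into the left lateral ventricle by osmotic minipump at 0.5 μL/h for 7 days, with BrdU 50 mg/kg/day IP for 6 days. Perfused 24 h after the last BrdU dose. BrdU antigen unmasked (formamide/SSC at 65 °C, then 2 M HCl); anti-BrdU staining. BrdU+ cells in the contralateral dentate gyrus SGZ counted in every fifth 40 μm section and normalised to dentate gyrus volume.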

Mus musculus [4] = assay: Neuroprotective activity in wild type C57BL/J6 mouse assessed as survival of newborn hippocampal neurons at 0.1 to 10 uM, icv administered for 7 days by BrdU staining-based microscopy relative to vehicle-treated control; format: functional, organism-based; outline: as §1
Mus musculus [5] = assay: Neuroprotective activity in substantia nigra of C57Bl/6 mouse neurogenesis model assessed as protection from MPTP-induced cell death in mature neurons at 5 mg/kg/day, ip bid administered for 21 days by immunohistochemical analysis relative to vehicle-treated control; format: functional, organism-based
Outline: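 MPTP model in adult male C57Bl/6 mice, individually housed 1 week. MPTP free base 30 mg/kg/day IP for 5 days. From day 6 (24 h after the last MPTP dose), compound or vehicle given IP twice daily for 21 days. Mice were then perfused with 4% paraformaldehyde. SNc sectioned at 30 μm intervals and every fourth section stained for TH (DAB, hematoxylin counterstain). TH+ cells counted blinded; mean ± SEM, compared with vehicle + MPTP.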

Mus musculus [6] = assay: Neuroprotective activity in wild type C57BL/J6 mouse assessed as survival of newborn hippocampal neurons at 10 uM, icv administered for 7 days by BrdU staining-based immunohistochemical analysis relative to vehicle-treated control; format: functional, organism-based
Outline: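 Adult (12 week old) C57BL/J6 mice, environmentally deprived; compound infused via osmotic minipump into left lateral ventricle at 0.5 μL/h for 7 days. BrdU IP 50 mg kg–1 day–1 for 6 days during infusion; perfusion 24 h after last BrdU. BrdU+ cells in SGZ/dentate gyrus of contralateral hemisphere counted in every fifth 40 μm section, normalized to dentate gyrus volume; mean ± SEM.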

Chain of Cytochrome P450 2D6 (P10635 whole entry): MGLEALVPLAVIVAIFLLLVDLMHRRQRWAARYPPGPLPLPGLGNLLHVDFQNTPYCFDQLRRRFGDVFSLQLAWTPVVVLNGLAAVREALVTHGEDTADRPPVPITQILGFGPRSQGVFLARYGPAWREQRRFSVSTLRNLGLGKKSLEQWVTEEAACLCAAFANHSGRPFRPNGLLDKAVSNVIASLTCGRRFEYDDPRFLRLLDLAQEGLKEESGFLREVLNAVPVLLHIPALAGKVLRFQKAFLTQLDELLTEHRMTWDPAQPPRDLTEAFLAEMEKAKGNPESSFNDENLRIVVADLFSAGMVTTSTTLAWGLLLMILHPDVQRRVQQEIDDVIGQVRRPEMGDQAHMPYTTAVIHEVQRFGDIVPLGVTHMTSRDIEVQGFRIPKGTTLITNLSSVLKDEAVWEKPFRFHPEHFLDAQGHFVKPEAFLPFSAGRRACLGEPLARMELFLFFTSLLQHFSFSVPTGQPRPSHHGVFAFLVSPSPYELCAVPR
Chain of Cytochrome P450 2C9 (P11712 whole entry): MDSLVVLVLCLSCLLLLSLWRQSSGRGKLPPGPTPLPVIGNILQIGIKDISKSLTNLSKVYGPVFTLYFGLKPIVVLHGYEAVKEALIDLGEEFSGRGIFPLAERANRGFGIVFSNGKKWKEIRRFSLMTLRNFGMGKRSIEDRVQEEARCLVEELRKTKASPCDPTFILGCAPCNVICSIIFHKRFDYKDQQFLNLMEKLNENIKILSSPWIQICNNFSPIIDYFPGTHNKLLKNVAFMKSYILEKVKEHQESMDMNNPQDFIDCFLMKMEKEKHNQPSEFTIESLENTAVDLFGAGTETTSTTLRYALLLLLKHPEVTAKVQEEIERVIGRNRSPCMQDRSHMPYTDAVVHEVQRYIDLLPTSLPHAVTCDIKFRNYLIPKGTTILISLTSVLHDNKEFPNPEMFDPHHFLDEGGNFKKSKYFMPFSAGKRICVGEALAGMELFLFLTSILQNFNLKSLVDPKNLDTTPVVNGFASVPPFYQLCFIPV
Chain of hERG (KCNH2) (Q12809 whole entry): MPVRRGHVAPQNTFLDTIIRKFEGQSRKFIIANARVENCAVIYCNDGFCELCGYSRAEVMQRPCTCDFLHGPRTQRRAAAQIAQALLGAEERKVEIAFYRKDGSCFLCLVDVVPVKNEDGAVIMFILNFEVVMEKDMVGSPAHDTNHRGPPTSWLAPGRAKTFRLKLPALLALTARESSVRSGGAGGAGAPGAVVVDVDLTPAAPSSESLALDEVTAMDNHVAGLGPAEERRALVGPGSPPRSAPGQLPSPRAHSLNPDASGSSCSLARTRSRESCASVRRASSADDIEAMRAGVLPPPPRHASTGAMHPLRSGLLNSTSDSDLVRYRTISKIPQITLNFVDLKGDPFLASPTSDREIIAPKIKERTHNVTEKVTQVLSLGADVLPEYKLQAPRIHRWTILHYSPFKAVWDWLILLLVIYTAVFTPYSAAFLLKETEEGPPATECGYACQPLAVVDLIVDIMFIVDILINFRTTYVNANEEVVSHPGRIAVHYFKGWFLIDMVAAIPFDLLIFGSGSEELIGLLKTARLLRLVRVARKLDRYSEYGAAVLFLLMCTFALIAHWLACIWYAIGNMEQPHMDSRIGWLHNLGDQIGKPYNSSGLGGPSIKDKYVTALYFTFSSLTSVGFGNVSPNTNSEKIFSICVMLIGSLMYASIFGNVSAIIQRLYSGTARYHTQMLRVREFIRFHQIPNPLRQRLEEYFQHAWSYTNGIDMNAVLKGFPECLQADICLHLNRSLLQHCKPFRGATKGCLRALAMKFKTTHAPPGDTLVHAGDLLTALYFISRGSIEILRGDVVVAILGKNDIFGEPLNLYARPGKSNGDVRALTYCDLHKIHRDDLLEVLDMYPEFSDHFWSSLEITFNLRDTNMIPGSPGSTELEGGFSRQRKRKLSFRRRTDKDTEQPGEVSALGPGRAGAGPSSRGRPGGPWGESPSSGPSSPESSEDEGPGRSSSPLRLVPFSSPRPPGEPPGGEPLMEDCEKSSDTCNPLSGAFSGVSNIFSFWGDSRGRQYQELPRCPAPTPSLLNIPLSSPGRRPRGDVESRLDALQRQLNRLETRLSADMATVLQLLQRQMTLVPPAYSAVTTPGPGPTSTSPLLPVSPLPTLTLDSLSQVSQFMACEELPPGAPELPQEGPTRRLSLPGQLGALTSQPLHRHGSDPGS
Chain of Translocator protein (P30536 whole entry): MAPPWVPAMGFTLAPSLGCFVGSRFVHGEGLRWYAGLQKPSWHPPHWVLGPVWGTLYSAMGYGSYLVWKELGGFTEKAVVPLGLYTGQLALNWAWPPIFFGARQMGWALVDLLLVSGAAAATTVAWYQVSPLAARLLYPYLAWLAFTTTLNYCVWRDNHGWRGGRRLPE
Chain of Cytochrome P450 3A4 (P08684 whole entry): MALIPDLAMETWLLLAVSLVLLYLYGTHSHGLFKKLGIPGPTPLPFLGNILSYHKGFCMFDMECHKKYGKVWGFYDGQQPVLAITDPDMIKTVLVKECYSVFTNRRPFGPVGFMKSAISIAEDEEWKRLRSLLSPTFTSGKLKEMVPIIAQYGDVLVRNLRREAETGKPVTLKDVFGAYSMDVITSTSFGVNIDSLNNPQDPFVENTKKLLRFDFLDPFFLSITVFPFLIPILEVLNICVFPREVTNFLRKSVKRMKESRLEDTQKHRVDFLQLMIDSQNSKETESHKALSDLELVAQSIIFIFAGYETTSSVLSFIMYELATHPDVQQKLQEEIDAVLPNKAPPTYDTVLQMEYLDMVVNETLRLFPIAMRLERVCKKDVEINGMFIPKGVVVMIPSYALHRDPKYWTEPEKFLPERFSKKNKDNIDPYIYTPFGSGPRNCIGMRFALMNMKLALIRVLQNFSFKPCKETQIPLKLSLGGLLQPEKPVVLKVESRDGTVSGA
Chain of Cytochrome P450 2C19 (P33261 whole entry): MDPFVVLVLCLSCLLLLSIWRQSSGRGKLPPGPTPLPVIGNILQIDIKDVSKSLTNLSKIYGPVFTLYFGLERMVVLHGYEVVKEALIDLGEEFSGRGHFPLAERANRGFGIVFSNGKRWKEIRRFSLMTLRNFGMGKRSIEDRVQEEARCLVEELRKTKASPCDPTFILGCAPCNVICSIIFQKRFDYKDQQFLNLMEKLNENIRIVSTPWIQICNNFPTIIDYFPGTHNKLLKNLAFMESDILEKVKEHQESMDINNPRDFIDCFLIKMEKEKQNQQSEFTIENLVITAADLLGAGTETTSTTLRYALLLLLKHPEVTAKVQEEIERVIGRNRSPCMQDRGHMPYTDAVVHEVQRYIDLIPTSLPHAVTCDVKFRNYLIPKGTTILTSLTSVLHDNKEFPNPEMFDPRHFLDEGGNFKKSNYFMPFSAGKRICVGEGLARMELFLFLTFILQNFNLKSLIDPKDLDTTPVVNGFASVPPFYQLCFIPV

Structure (SMILES): COc1cccc(NC[C@H](F)Cn2c3ccc(Br)cc3c3cc(Br)ccc32)n1
- IC50 (NCI-H2122): > 10 µM
- IC50 (NCI-H2009): > 10 µM
- IC50 [1]: > 10 µM
- inhibition at 50 µM (hERG (KCNH2)): < 15%
- inhibition (INH) (Cytochrome P450 3A4): Active
- inhibition (INH) (Cytochrome P450 2C9): Active
- inhibition (INH) (Cytochrome P450 2D6): Active
- inhibition (INH) (Cytochrome P450 2C8): Active
- inhibition (INH) (Cytochrome P450 2B6): Active
- IC50 (Cytochrome P450 1A2): 20 µM
- IC50 (Cytochrome P450 2C19): 1900 nM
- fraction unbound [2]: < 0.01
- IC50 (Translocator protein): 350 nM
- Activity (Mus musculus [3]): Active
- Activity (Mus musculus [4]): Active
- Activity (Mus musculus [5]): Active

Structure (SMILES): COc1cccc(NCC(O)Cn2c3ccc(Br)cc3c3cc(Br)ccc32)n1 (stereo not drawn)
- Activity (Mus musculus [6]): Active

Structure (SMILES): NCC(F)Cn1c2ccc(Br)cc2c2cc(Br)ccc21 (stereo not drawn)
- Activity (Mus musculus [6]): Active
